Screens deposited in PubChem by several laboratories.
LMPTP inh: LMPTP (human) inhibition | P24666 | AID 651560 | 360,000 compounds, 0.22% hits | inhibition, % at 20 µM | recombinant LMPTP-A, OMFP fluorogenic substrate, fluorescence intensity;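 active means compounds that cut the enzyme signal by at least half of the control window in the single-dose screen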
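test system = LMPTP-A | amount = 0.625 nM LMPTP-A final | reagent = fluorogenic phosphatase substrate OMFP at 400 µM final | incubation = 50 min at room temperature | benchmarks = no-enzyme low control, uninhibited high control | medium = Bis-Tris pH 6.0, DTT, detergent | signal = fluorescence intensity of OMFP turnover product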
SUMO1-SIM PPI: SUMO1-SIM interaction modulation; inhibition, % at 20 µM; P63165; 360,000 compounds, 0.33% hits; AID 602429; SUMO1 binding to a labelled peptide, TR-FRET, 1 h; in the data active means inhibition above about 37%
Target sequence (P63165 whole entry, looked up): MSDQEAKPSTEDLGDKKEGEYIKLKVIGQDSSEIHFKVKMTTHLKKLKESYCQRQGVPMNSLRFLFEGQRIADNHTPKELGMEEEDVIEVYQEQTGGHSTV
DSG3 Ab inh: human desmoglein-3 autoantibody binding inhibition. 310,000 compounds, 0.48% hits. AID 588358. binding (percent of control), % at 10 µM. P32926. DSG3-coupled beads, scFv-anti-DSG3-GFP binding, flow cytometry; hits give low values;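 active means binding more than 3 SD below its plate's average and above zero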;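 further: hits lower antibody fragment binding to DSG3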
STEP inh: inhibitors of human striatal-enriched phosphatase STEP | 360,000 compounds, 0.25% hits | inhibition, % at 20 µM | P54829 | AID 588621 | recombinant STEP, OMFP fluorogenic substrate, fluorescence;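 active means inhibition at 20 µM, scaled per plate between control wells, above about 37%, limit read from the data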
Target sequence (P54829 whole entry, looked up): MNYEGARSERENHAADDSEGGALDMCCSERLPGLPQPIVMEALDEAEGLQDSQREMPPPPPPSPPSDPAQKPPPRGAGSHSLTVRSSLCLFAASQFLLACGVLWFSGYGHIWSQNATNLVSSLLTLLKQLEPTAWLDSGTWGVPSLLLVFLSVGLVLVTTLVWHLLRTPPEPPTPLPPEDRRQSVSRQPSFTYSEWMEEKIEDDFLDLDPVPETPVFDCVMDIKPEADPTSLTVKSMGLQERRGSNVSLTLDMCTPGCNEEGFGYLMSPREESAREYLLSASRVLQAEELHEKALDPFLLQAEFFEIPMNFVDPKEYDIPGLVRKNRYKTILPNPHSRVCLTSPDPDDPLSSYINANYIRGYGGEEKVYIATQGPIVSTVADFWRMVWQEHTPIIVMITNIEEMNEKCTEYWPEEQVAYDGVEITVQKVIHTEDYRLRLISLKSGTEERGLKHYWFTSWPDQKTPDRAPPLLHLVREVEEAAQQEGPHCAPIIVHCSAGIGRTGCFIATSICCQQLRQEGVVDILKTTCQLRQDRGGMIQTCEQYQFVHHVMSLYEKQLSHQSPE
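material = STEP tyrosine phosphatase | reagent = fluorogenic phosphatase substrate OMFP at 25 µM final | doses = single compound dose of 20 µM, 1% DMSO final | schedule = 20 min reaction, room temperature, in the dark | measured by = fluorescence, 480/540 nm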
Scp1 inh: inhibitors of human Scp-1 phosphatase; Recombinant Scp1, phosphopeptide, malachite green phosphate absorbance; inhibition, % at 20 µM; 340,000 compounds, 0.88% hits; AID 493091;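 active means inhibition above about 50% at 20 µM, limit read from the data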
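Test system: SCP-1 phosphatase catalytic domain, residues 76-261 | Compound dosing: One concentration, 20 µM, with 1.0% DMSO | Schedule: 45 min room-temperature reaction, 5 min colour, 30 min stabiliser | Detection: Absorbance at 630 nm | Read-out basis: % inhibition of SCP-1 phosphate liberation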
Scp-1 conf: confirmation of human Scp-1 phosphatase inhibitors; shares compounds with Scp1 inh; recombinant SCP-1 catalytic domain, phosphate release, malachite green absorbance; inhibition, % at 20 µM; 2,500 compounds, 61% hits; AID 540281
MG interference: interferes with malachite green readout, flagging false Scp-1 hits | shares compounds with Scp1 inh | Colorimetric interference counterscreen, malachite green absorbance 630 nm | apparent inhibition (interference), % at 20 µM | 2,500 tested, under 10 active | AID 540313;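 further: compounds added after enzyme reaction finished so only phosphate colour detection is probed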
Scp-1 Tm shift: validation of human Scp-1 inhibitors by thermal shift binding; shares compounds with Scp1 inh; Recombinant SCP1, Sypro Orange thermal shift Tm; thermal shift relative to vanadate control, % at 40 µM; 1,500 compounds, 25% hits;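 active means substances whose mean melting-temperature shift, as a percentage of the reference inhibitor's shift, reaches about 5.3%, limit read from the data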
Large screens that a line does not name were inactive (follow-up assays come after a bar, where shown). Rows were chosen to be rich in hits. Some 1.7% of all compounds tested hit in one or more screens of this group.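 How the source made its calls, unless noted: active means inhibition of at least 30% at 20 µM; inactive means the rest.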

CCCCn1c(N)c(N(CCOC)C(=O)c2cc(-c3ccco3)nc3ccccc23)c(=O)[nH]c1=O	Scp1 inh 58 | Scp-1 conf 67 | MG interference inactive | Scp-1 Tm shift inactive
CC(C)N(C(=O)CSc1nnc(-c2ccc3c(c2)OCO3)n1C)C(C)C	Scp1 inh 55 | Scp-1 conf inactive | MG interference inactive
COc1cc(C(=O)Oc2cccc(C(=S)N3CCOCC3)c2)cc(OC)c1OC	none
Cc1cccn2c(=O)c3cc(C#N)c(=NC(=O)c4ccco4)n(Cc4ccco4)c3nc12	Scp1 inh 76.2 | Scp-1 conf 35.7 | MG interference inactive | Scp-1 Tm shift 10.0
CCOc1ccc2nc(SCC(=O)N(CCOC)c3c(N)n(Cc4ccccc4)c(=O)[nH]c3=O)[nH]c2c1	none
Nc1nn2c(-c3ccccc3)cc(=O)[nH]c2c1N=Nc1ccc(O)cc1	none
Cc1cc(NC(=O)c2cccs2)ccc1NC(=O)Cc1ccccc1	none
Cc1ccc(NS(=O)(=O)c2ccc3c(c2)NC(=O)C(C)C(=O)N3)c(Cl)c1 (stereo not given)	none
CC1CC(C)CN(c2nc3c(c(=O)n(C)c(=O)n3C)n2CCSc2nc3ccccc3o2)C1 (stereo not given)	none
COc1ccc(NC(=O)CSc2sc3c(O)cc(=O)[nH]c3c2C#N)c(OC)c1	LMPTP inh 55.6, Scp1 inh 64.4 | Scp-1 conf 67.8 | MG interference inactive | Scp-1 Tm shift 7.8
CC1C(=O)Nc2ccc(S(=O)(=O)NCc3ccc(Cl)cc3)cc2NC1=O (stereo not given)	none | Scp-1 conf inactive | MG interference inactive
CCc1cccc(NC(=O)c2cccc(S(=O)(=O)N3CCN(C)CC3)c2)c1	none
CC(/C=C/c1ccco1)=N\NC(=O)c1cc(Cl)ccc1O	Scp1 inh 54 | Scp-1 conf 68 | MG interference inactive | Scp-1 Tm shift 16
O=C(Cn1c(=O)n(Cc2ccco2)c(=O)c2c3c(sc21)CCCCC3)c1ccccc1	Scp1 inh 56 | Scp-1 conf inactive | MG interference inactive
CCC(NS(=O)(=O)c1ccc2c(c1)NC(=O)C(C)C(=O)N2)c1cccs1 (stereo not given)	none | Scp-1 conf inactive | MG interference inactive
CC(C)(O)CCCC(C)(O)c1ccc(C(=O)O)cc1O (stereo not given)	Scp1 inh 61 | Scp-1 conf 52 | MG interference inactive | Scp-1 Tm shift 6.1
O=C(O)c1cc(-c2ccco2)nn1-c1cccc(Cl)c1	SUMO1-SIM PPI 44, Scp1 inh 66 (no result: DSG3 Ab inh) | Scp-1 conf 58 | MG interference inactive | Scp-1 Tm shift 8.4
COc1ccc(-n2nc3c(N4CCC(C(=O)NCc5ccccc5C)CC4)nnc(C)c3c2C)cc1	none (no result: DSG3 Ab inh)
CC(=O)Nc1ccc(-n2nnnc2SCC(=O)Nc2cccc(NC(=O)c3ccco3)c2)cc1	Scp1 inh 55.3 | Scp-1 conf 30.2 | MG interference inactive | Scp-1 Tm shift inactive
CCCn1c(CN2CCN(C(=O)c3ccco3)CC2)nc2cc(S(=O)(=O)N(C)C)ccc21	Scp1 inh 51 | Scp-1 conf inactive | MG interference inactive
CCc1cc(/C(Cc2ccccn2)=N\Nc2ccccc2)c(O)cc1O	none
O=C(CSc1nc(-c2ccc(F)cc2)cs1)NC(=O)NCc1ccco1	Scp1 inh 74 | Scp-1 conf 39 | MG interference inactive | Scp-1 Tm shift inactive
O=c1c2ccccc2[nH]c(=S)n1CCC1=CCCCC1	none
CSc1nc(SCCO)c2sc3nc(-c4ccco4)c4c(c3c2n1)CC(C)(C)OC4	SUMO1-SIM PPI 60, Scp1 inh 79 (no result: DSG3 Ab inh) | Scp-1 conf 43 | MG interference inactive | Scp-1 Tm shift 7.4
CCc1ccc(/C=C2\SC(=S)N(CCCC(=O)Nc3cc(C)on3)C2=O)cc1	none (no result: Scp1 inh)
COCCN(C(=O)c1cc(-c2ccco2)nc2ccccc12)c1c(N)n(Cc2ccccc2)c(=O)[nH]c1=O	Scp1 inh 64 | Scp-1 conf 58 | MG interference inactive | Scp-1 Tm shift inactive
COc1ccc(C(=O)Nc2ccc(N3CCCC3)cc2)cc1	none
CCOC(=O)[C@H]1[C@H]2COc3ccc(C)cc3[C@@H]2N2C(=O)c3ccccc3NC(=O)[C@@]12C	none
O=C(Nc1cccc(S(=O)(=O)N2CCCC2)c1)c1cc(-c2ccccn2)nc2ccccc12	none
COc1ccccc1NC(=O)CSc1sc2c(O)cc(=O)[nH]c2c1C#N	Scp1 inh 77.3 | Scp-1 conf 32.6 | MG interference inactive | Scp-1 Tm shift 12.6
COC(=O)[C@H](CC(C)C)N1Cc2cc(OC)cc(OC)c2-c2ccccc2S1(=O)=O	Scp1 inh 98 | Scp-1 conf 50 | MG interference inactive | Scp-1 Tm shift inactive
CC(=O)OCC1=C(C(=O)OC(C)(C)C)N2C(=O)[C@@H](NC(=O)Cc3ccccc3)[C@H]2SC1	Scp1 inh 91 | Scp-1 conf 70 | MG interference inactive | Scp-1 Tm shift 8.8
COc1ccc(CNC(=O)COC(=O)c2cc3ccccc3o2)cc1	none
CCC1CCc2sc(C(=O)OCC(=O)N(CCOC)c3c(N)n(Cc4ccccc4)c(=O)[nH]c3=O)cc2C1 (stereo not given)	none
CCn1nc([N+](=O)[O-])c2c(-c3nc4ccccc4o3)c(N)n(CCCOC)c2c1=O	Scp1 inh 85 | Scp-1 conf 78 | MG interference inactive | Scp-1 Tm shift inactive
CSc1ccccc1NC(=O)CN(C)C(=O)c1ccc(NC(=O)c2cccs2)cc1	none
COC(=O)c1ccc(N2NC(=O)/C(=C/c3ccc(-c4ccc(Cl)c(C(=O)O)c4)o3)C2=O)cc1	Scp1 inh 76 | Scp-1 conf 75 | MG interference inactive | Scp-1 Tm shift 14
COCCN(C(=O)COC(=O)/C=C/c1ccc(C(F)(F)F)cc1)c1c(N)n(Cc2ccccc2)c(=O)[nH]c1=O	Scp1 inh 58 | Scp-1 conf inactive | MG interference inactive
Cc1cccc(Nc2ncc3c(n2)CC(c2ccco2)CC3=O)c1 (stereo not given)	LMPTP inh 59, Scp1 inh 86 (no result: DSG3 Ab inh) | Scp-1 conf inactive | MG interference inactive
Cn1nnnc1SCC1=C(C(=O)O)N2C(=O)C(NC(=O)Cn3nc(C(F)F)cc3C3CC3)C2SC1 (stereo not given)	Scp1 inh 56 | Scp-1 conf 61 | MG interference inactive | Scp-1 Tm shift inactive
Cc1cccc(/C=C(\C(=O)O)c2ccc(S(=O)(=O)N3CCCC3)s2)c1	Scp1 inh 93 | Scp-1 conf 77 | MG interference inactive | Scp-1 Tm shift inactive
